# Assay results published in ChEMBL document CHEMBL1129249, “Synthesis and activity of a novel series of 3-biarylquinuclidine squalene synthase inhibitors” (J Med Chem, 1996).
# Biological target: T1, Squalene synthase (Rattus norvegicus, UniProt Q02769)
# T1 sequence (Q02769 whole entry): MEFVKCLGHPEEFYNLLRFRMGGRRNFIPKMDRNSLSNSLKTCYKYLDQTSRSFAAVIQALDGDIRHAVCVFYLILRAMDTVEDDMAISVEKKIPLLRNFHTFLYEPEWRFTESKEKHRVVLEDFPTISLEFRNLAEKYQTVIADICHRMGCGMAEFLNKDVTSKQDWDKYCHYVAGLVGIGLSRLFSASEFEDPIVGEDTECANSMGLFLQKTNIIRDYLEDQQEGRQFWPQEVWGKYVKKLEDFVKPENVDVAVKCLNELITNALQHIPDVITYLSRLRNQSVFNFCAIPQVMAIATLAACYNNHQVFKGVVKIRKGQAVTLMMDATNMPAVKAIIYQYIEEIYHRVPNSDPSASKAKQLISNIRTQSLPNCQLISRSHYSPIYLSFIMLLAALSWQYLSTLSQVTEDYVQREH
# Experiment: In vitro inhibition against rat microsomal squalene synthase (SS)
# In short: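 Squalene synthase came from rat microsomes. Inhibition was tested in phosphate buffer. IC50 values are from duplicate determinations (n = 2).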
row,Structure (SMILES),IC50 [µM]
1,OC1(c2ccc(-c3ccc(-c4ccccc4)cc3)cc2)CN2CCC1CC2 (stereo unspecified),0.37
2,C(=C\C1CN2CCC1CC2)/c1ccc(-c2ccccc2)cc1 (stereo unspecified),0.004
3,OC1(C#Cc2ccc(-c3ccccc3)cc2)CN2CCC1CC2 (stereo unspecified),0.003
4,C(=C/C1CN2CCC1CC2)/c1ccc(-c2ccccc2)cc1 (stereo unspecified),0.58
5,O=C(NC1CN2CCC1CC2)c1ccc(-c2ccccc2)cc1 (stereo unspecified),1.2
6,OC1(c2ccc(-c3nccs3)cc2)CN2CCC1CC2 (stereo unspecified),0.03
7,OC1(c2ccc(-c3cccs3)s2)CN2CCC1CC2 (stereo unspecified),> 2.5
8,OC1(c2ccc(-c3ccc(F)cc3)cc2)CN2CCC1CC2 (stereo unspecified),0.018
9,[O-][S+](CC1(O)CN2CCC1CC2)c1ccc(-c2ccccc2)cc1 (stereo unspecified),> 2.5
10,O=S(=O)(c1ccc(-c2ccccc2)cc1)C1CN2CCC1CC2 (stereo unspecified),> 2.5
11,OC1(c2ccc(-c3ccccn3)cc2)CN2CCC1CC2 (stereo unspecified),0.24
12,CC(C)=CCC/C(C)=C/CC/C(C)=C/COC1CN2CCC1CC2 (stereo unspecified),0.07
13,c1ccc(-c2ccc(CC3CN4CCC3CC4)cc2)cc1 (stereo unspecified),0.027
14,OC1(c2ccc(-c3ccccc3)cc2)CN2CCC1CC2 (stereo in doubt; 2a(-)),0.121
15,OC1(c2ccc(-c3cccs3)cc2)CN2CCC1CC2 (stereo unspecified),0.04
16,OC1(c2ccc(C3OCCCO3)cc2)CN2CCC1CC2 (stereo unspecified),> 2.5
17,OC1(CSc2ccc(-c3ccccc3)cc2)CN2CCC1CC2 (stereo unspecified),0.008
18,OC1(c2ccc(-c3ccccc3)cc2)CN2CCC1CC2 (stereo in doubt; 2),0.016
19,OC1(c2ccc(C3CCCCC3)cc2)CN2CCC1CC2 (stereo unspecified),0.19
20,OC1(CCc2ccc(-c3ccccc3)cc2)CN2CCC1CC2 (stereo unspecified),0.007

row,Structure (SMILES),IC50 [µM]
1,COC1(c2ccc(-c3ccccc3)cc2)CN2CCC1CC2 (stereo unspecified),> 2.5
2,CC(C)=CCC/C(C)=C/CC/C(C)=C/COCC1(O)CN2CCC1CC2 (stereo unspecified),0.06
3,OC(c1ccc(-c2ccccc2)cc1)C1CN2CCC1CC2 (stereo in doubt; 32),2.5
4,c1ccc(-c2ccc(CCC3CN4CCC3CC4)cc2)cc1 (stereo unspecified),0.005
5,OC1(c2ccc(-c3cnc4ccccc4c3)cc2)CN2CCC1CC2 (stereo unspecified),0.2
6,OC1(c2ccc(-c3cccnc3)cc2)CN2CCC1CC2 (stereo unspecified),0.27
7,OC1(c2ccccc2)CN2CCC1CC2 (stereo unspecified),> 2.5
8,C1=C(c2ccc(-c3ccccc3)cc2)C2CCN1CC2,0.018
9,c1ccc(-c2ccc(C3CN4CCC3CC4)cc2)cc1 (stereo unspecified),0.011
10,OC1(c2ccc(-c3ccncc3)cc2)CN2CCC1CC2 (stereo unspecified),0.161
11,OC1(COc2ccc(-c3ccccc3)cc2)CN2CCC1CC2 (stereo unspecified),0.013
12,OC(c1ccc(-c2ccccc2)cc1)C1CN2CCC1CC2 (stereo in doubt; 33),2.5
13,O=S(=O)(CC1(O)CN2CCC1CC2)c1ccc(-c2ccccc2)cc1 (stereo unspecified),> 2.5
14,OC1(c2ccc(-c3nc4ccccc4s3)cc2)CN2CCC1CC2 (stereo unspecified),0.006
15,OC1(c2ccc(-c3ccccc3)cc2)CN2CCC1CC2 (stereo in doubt; 2a(+)),0.007
16,OC1(c2cccc(-c3ccccc3)c2)CN2CCC1CC2 (stereo unspecified),0.06
17,OC1(c2ccc(-c3ncccn3)cc2)CN2CCC1CC2 (stereo unspecified),0.03
18,OC1(c2cnc(-c3ccccc3)s2)CN2CCC1CC2 (stereo unspecified),0.06
19,Oc1ccc(-c2ccc(C3(O)CN4CCC3CC4)cc2)cc1 (stereo unspecified),0.132
20,O=S(=O)(NC1CN2CCC1CC2)c1ccc(-c2ccccc2)cc1 (stereo unspecified),> 2.5

# Tested on: Rattus norvegicus
# Experiment: Inhibition of cholesterol biosynthesis from mevolanate after oral dosing to rat
# Format: functional
# In short: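 Rats were dosed orally, and cholesterol synthesis from mevalonate was then measured. ED50 (mg/kg) was derived from dose–response data and reported with 95% confidence limits.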
row,Structure (SMILES),ED50 [mg/kg]
1,OC1(c2ccc(-c3ccncc3)cc2)CN2CCC1CC2 (stereo unspecified),2.7
